Results on 14 molecules are retold here after PubChem BioAssay.

Activity calls are given as the source filed them.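 How the source made its calls, unless noted: active means inhibition at or above 50% at 10 µM; inactive means inhibition below 50%.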

Assay [1] in a line: inhibitors of TNFa-induced NFkB p65 translocation, primary screen, imaging, HUVEC, MLSMR starter and 10KST1 sets (AID 438;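 active means inhibition above 20% together with a positive visual image hit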;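 further: compound added about 3h40 before a 20 min TNFalpha stimulation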;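 on inhibition: signal is the nuclear over cytoplasmic p65 intensity ratio per well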). The note with it: HUVEC TNFa-induced p65 nuclear translocation; cell count: measured here: nuclei count (cytotoxicity indicator), at 2.08 µM; inhibition: at 2 µM, stronger effect = higher value, 0% TNFa-plus-vehicle, 100% no-TNFa wells.
Assay [2] is described as follows: inhibitors of mutant huntingtin aggregation, primary screen, imaging, exon1htt(103Q)mCFP cells, high-content imaging (AID 483;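 active means visual image review flags a hit and inhibition of aggregation exceeds 20%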;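 further: compound exposure lasted 3 days before fixation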;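 on nuclei count: percent of the per-plate median nuclei count of sample wells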). The note with it: exon1htt(103Q)mCFP cell line, aggregate imaging, at 2 µM; inhibition of aggregation: stronger effect = higher value; nuclei count: measured here: cell count, toxicity.
A short description of assay [3]: inhibitors of E-selectin induction by TNFa, primary screen, imaging, HUVEC, immunofluorescence, MLSMR starter and 10KST1 sets (AID 487;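 active means visually confirmed hit in the image check and inhibition above 20%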;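 on inhibition: signal is fraction of cell area covered by stained E-selectin grains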;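 on nuclei count: 100% = median nuclei count of all wells on the same plate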). The note with it: HUVEC TNFalpha-induced E-selectin immunofluorescence imaging, at 2 µM; inhibition: stronger effect = higher value; nuclei count: measured here: cell number, toxicity.
The target in assay [4] is Voltage-gated potassium channel subunit beta-2 (Rattus norvegicus) (UniProt P62483). As to the kind of experiment: KvBeta enzyme negative modulators, primary screen, biochemical, NADPH fluorescence (AID 622;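 active means fluorescence slope higher than the sample average by over 3 SD, cut at about -0.22 in these data, passing the limit was not always enough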;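 further: slope of raw intensity against log time taken from 70 to 1610 s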). The note with it: recombinant KvBeta, 4-cyanobenzaldehyde reduction, at 10 µM, stronger effect = higher value.
Sequence of Voltage-gated potassium channel subunit beta-2 (Rattus norvegicus) (P62483 whole entry, looked up): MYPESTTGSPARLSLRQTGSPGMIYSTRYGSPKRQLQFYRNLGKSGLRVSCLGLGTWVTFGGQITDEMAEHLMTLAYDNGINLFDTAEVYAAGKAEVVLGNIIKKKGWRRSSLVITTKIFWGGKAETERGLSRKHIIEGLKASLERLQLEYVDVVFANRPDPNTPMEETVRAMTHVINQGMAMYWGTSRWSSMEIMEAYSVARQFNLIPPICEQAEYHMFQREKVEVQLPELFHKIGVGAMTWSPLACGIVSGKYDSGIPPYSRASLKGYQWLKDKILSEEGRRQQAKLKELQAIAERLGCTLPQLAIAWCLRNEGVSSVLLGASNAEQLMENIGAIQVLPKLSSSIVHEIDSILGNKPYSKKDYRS
The target is the same in assay [5]. The experiment in a line: KvBeta positive modulators, primary screen, biochemical, NADPH fluorescence (AID 623;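 active means NADPH fluorescence slope more negative than the mean of all samples by about 3 SD, 99.7% confidence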;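 further: fluorescence intensity change per second fitted from 20 to 320 s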). The note with it: Recombinant KvBeta, NADPH fluorescence decrease slope, 10 min; at 10 µM; stronger effect = lower value.
Assay [6] has as its target Muscarinic acetylcholine receptor M4 (Homo sapiens) (UniProt P08173). The experiment in a line: compounds altering M4/GIRK thallium flux, either direction, primary screen, M4 allosteric agonist project, cell-based, HEK293 M4/GIRK, BTC-AM (AID 625;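 active means fluorescence slope after compound addition differing from the mean of all tested samples at 99.7% confidence, mostly higher but some lower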;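 further: thallium influx through GIRK channels coupled to M4 in HEK293 cells with BTC-AM dye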). The note with it: at 10 µM, actives lie on both sides. The gist of the method: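 assay system = HEK293 cells with M4 receptor and GIRK channels | medium = pH 7.3 thallium assay buffer | doses = 10 µM final, single point | timing = cells overnight at 37 °C, BTC-AM loading 1 h, reads 2 min total | signal = BTC-AM fluorescence, 1 Hz kinetic reads | read-out = post-addition slope, 15–24 s, of baseline-normalized fluorescence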

Assay [7] in a line: inhibitors of Sendai virus-induced IRF3 signaling, primary screen, TLR/RLR signaling modifier project, cell-based, Sendai virus stimulus, luciferase, 10K MLSCN set (AID 602276).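 Further: firefly luciferase from ISG56 promoter only with Renilla not read in this screen; 0% = Sendai virus plus DMSO and 100% = medium plus DMSO without virus.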 The note with it: HEK293 RL24 IRF3 luciferase reporter, at 10 µM, stronger effect = higher value.
Assay [8] in a line: inhibitors of poly I:C-induced TLR3 signaling, primary screen, cell-based, poly I:C stimulus, luciferase, 10K MLSCN set (AID 602277;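 active means inhibition of the reporter signal at or above 50%; inactive means inhibition below 50%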). The note with it: HEK293-TLR3 RL24 IRF3 luciferase reporter, at 10 µM, stronger effect = higher value.

Sequence of Muscarinic acetylcholine receptor M4 (Homo sapiens) (P08173 whole entry, looked up): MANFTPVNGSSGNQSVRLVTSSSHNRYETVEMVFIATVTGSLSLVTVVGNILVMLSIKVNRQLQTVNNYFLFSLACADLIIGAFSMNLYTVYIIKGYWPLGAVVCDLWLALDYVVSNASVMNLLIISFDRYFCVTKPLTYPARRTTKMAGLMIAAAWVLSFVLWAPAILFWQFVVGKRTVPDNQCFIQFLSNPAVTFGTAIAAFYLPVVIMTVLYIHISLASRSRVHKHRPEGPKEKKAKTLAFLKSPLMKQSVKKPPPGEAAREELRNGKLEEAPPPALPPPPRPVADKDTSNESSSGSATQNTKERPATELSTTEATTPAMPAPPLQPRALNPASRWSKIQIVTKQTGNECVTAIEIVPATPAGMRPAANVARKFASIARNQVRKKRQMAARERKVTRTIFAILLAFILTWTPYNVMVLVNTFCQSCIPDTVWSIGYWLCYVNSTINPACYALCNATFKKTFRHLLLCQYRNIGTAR

`O=C(Cc1ccsc1-c1ccccc1)NO`: the cell count in assay [1] is 483. For the same molecule, the inhibition in assay [1] was -1.2% (inactive); in assay [3] it was 44.1% (inactive); in assay [7] it was 17.8% (inactive); in assay [8], 11.3% (inactive). Moreover, the inhibition of aggregation in assay [2] is 11.3% (inactive). The nuclei count was determined as 76% in assay [2] and 57.7% in assay [3]. Also, the values for the fluorescence slope in assay [4] and in assay [6] were -0.46 (inactive) and 0.00508 (inactive), respectively. In addition, in assay [5], the NADPH fluorescence slope is -3.2e-05 (inactive).
For the molecule `COc1ccccc1-c1cc(C(=O)NCCCn2ccnc2)no1`, the cell count in assay [1] turned out to be 459. The inhibition is -15.2% (inactive) in assay [1], 49.5% (inactive) in assay [3], 5.02% (inactive) in assay [7] and 36% (inactive) in assay [8]. The inhibition of aggregation in assay [2] is -15.7% (inactive). In addition, the nuclei count in assay [2] was 106%; in assay [3], 90%. Besides, the fluorescence slope was -0.291 (inactive) in assay [4] and 0.00777 (inactive) in assay [6]. Further, in assay [5], the NADPH fluorescence slope is -2.7e-05 (inactive).
In the case of `CCN1C(=O)NC(c2cc(Br)ccc2OC)C(C(=O)OC)=C1C` (centres undefined), in assay [1], the cell count was 451. The inhibition in assay [1] was -13.1% (inactive); in assay [3], -25.6% (inactive); in assay [7] it was -1.28% (inactive); in assay [8] it was 17.3% (inactive). Moreover, the inhibition of aggregation in assay [2] is 2.4% (inactive). In addition, the values for the nuclei count in assay [2] and in assay [3] were 92% and 89.2%, respectively. Also, the fluorescence slope in assay [4] was -0.491 (inactive); in assay [6], 0.00605 (inactive). In assay [5], the NADPH fluorescence slope was 3.4e-05 (inactive).
On to `CCc1nc(C)c(-c2ccccc2)c(=O)[nH]1`, for which, in assay [1], the cell count is 211. The inhibition was 0.8% (inactive) in assay [1], -99.3% (inactive) in assay [3], -0.853% (inactive) in assay [7] and 3.2% (inactive) in assay [8]. Also, the inhibition of aggregation in assay [2] was 5.5% (inactive). Also, the results for the nuclei count in assay [2] and in assay [3] were 97.2% and 102%, respectively. Moreover, the values for the fluorescence slope in assay [4] and in assay [6] were -0.567 (inactive) and 0.00452 (inactive), respectively. The NADPH fluorescence slope in assay [5] is -7.1e-06 (inactive).
Turning to `Brc1ccc(-c2cn3cccnc3n2)cc1`, in assay [1], the cell count amounted to 514. Also, the inhibition in assay [1] was 3.4% (inactive); in assay [3], -4.5% (inactive); in assay [7], -47.6% (inactive); in assay [8], -89.9% (inactive). Also, the inhibition of aggregation in assay [2] is -8.8% (inactive). The results for the nuclei count in assay [2] and in assay [3] were 121% and 110%, respectively. For the same molecule, the values for the fluorescence slope in assay [4] and in assay [6] were -0.138 (active) and 0.00424 (inactive), respectively. Also, the NADPH fluorescence slope in assay [5] is 7.5e-06 (inactive).
Take `COc1ccccc1C(=O)Nc1c2c(nn1-c1cccc(C)c1C)CS(=O)(=O)C2`: in assay [1], the cell count is 335. The inhibition in assay [1] is -6.6% (inactive); in assay [3], -51.3% (inactive); in assay [7] it was 14.2% (inactive); in assay [8], 19.1% (inactive). Besides, the inhibition of aggregation in assay [2] was -7% (inactive). Besides, the nuclei count in assay [2] was 79.5%; in assay [3] it was 106%. Besides, the fluorescence slope in assay [4] was -0.492 (inactive); in assay [6], 0.00519 (inactive). Further, in assay [5], the NADPH fluorescence slope is -4.5e-06 (inactive).
Consider `Cc1nnc2ccc(N3CCC4(CC3)OCCO4)nn12`, for which the cell count in assay [1] was 538. Besides, the inhibition in assay [1] was -21% (inactive); in assay [3], -83% (inactive); in assay [7], 12.5% (inactive); in assay [8], 8.72% (inactive). The inhibition of aggregation in assay [2] was 9.6% (inactive). The nuclei count is 112% in assay [2] and 117% in assay [3]. Further, the figures for the fluorescence slope in assay [4] and in assay [6] were -0.322 (inactive) and 0.00635 (inactive), respectively. In assay [5], the NADPH fluorescence slope was -3.3e-05 (inactive).
Turning to `Cc1c(Br)c(C(F)(F)F)nn1CC(=O)NCCN1CCOCC1`, the cell count in assay [1] was determined as 412. The inhibition in assay [1] was 1.6% (inactive); in assay [3], -39.7% (inactive); in assay [7], 1.54% (inactive); in assay [8], 21.8% (inactive). Besides, the inhibition of aggregation in assay [2] was 0.2% (inactive). Also, the nuclei count in assay [2] amounted to 86.5%; in assay [3], 114%. Also, the values for the fluorescence slope in assay [4] and in assay [6] were -0.553 (inactive) and 0.00496 (inactive), respectively. The NADPH fluorescence slope in assay [5] is -5.2e-05 (inactive).
As to `CC(C)(C)NC(=O)Nc1ccccc1C(N)=O`, the cell count in assay [1] stood at 657. Besides, the inhibition was 1.6% (inactive) in assay [1], -34.5% (inactive) in assay [3], 3.23% (inactive) in assay [7] and -20.8% (inactive) in assay [8]. The inhibition of aggregation in assay [2] was -14.8% (inactive). Besides, the figures for the nuclei count in assay [2] and in assay [3] were 108% and 107%, respectively. The figures for the fluorescence slope in assay [4] and in assay [6] were -0.539 (inactive) and 0.0058 (inactive), respectively. In assay [5], the NADPH fluorescence slope is -8e-06 (inactive).
Consider `COc1ccccc1N1CCN(C(=O)c2oc3cc(C)c(C)cc3c2C)CC1`, for which the cell count in assay [1] was determined as 355. The inhibition in assay [1] is 1.3% (inactive); in assay [3], -46.9% (inactive); in assay [7], 21.1% (inactive); in assay [8] it was 15% (inactive). For the same molecule, in assay [2], the inhibition of aggregation was -10.8% (inactive). In addition, the nuclei count in assay [2] was 101%; in assay [3] it was 87.3%. Also, the fluorescence slope in assay [4] is -0.546 (inactive); in assay [6], 0.00423 (inactive). Moreover, the NADPH fluorescence slope in assay [5] was 2.2e-05 (inactive).
On to `Cc1nnc(SCC(=O)NC(C)(C)C)n1CCc1ccccc1`, for which, in assay [1], the cell count came to 677. Further, the inhibition in assay [1] was 2.8% (inactive); in assay [3] it was -20.1% (inactive); in assay [7], 11.7% (inactive); in assay [8] it was 8.89% (inactive). The inhibition of aggregation in assay [2] is -3.9% (inactive). Besides, the figures for the nuclei count in assay [2] and in assay [3] were 109% and 135%, respectively. The fluorescence slope in assay [4] was -0.512 (inactive); in assay [6], 0.00442 (inactive). Moreover, in assay [5], the NADPH fluorescence slope was -4.5e-05 (inactive).
Consider `CCOC(=O)c1cccc(NC(=O)CSc2nnc(-c3ccoc3C)n2CCOC)c1`, for which the cell count in assay [1] is 553. In addition, the inhibition was -9.5% (inactive) in assay [1], -140% (inactive) in assay [3], 18.8% (inactive) in assay [7] and 27.2% (inactive) in assay [8]. The inhibition of aggregation in assay [2] was 1% (inactive). The nuclei count in assay [2] was determined as 89.7%; in assay [3], 133%. Further, the fluorescence slope was -0.577 (inactive) in assay [4] and 0.00584 (inactive) in assay [6]. In assay [5], the NADPH fluorescence slope was 7.3e-06 (inactive).
In the case of `CCCCn1c(CN2CCN(CCO)CC2)nc2ccccc21`, the cell count in assay [1] stood at 611. Further, the inhibition in assay [1] was 6.2% (inactive); in assay [3], 44.3% (inactive); in assay [7], 2.03% (inactive); in assay [8], 19.1% (inactive). In assay [2], the inhibition of aggregation is -17.9% (inactive). The figures for the nuclei count in assay [2] and in assay [3] were 112% and 84.5%, respectively. Besides, the fluorescence slope was -0.468 (inactive) in assay [4] and 0.00452 (inactive) in assay [6]. The NADPH fluorescence slope in assay [5] is -0.000309 (inactive).
Consider `CN(Cc1nc(-c2ccncc2)no1)S(=O)(=O)c1ccc(Br)cc1`, for which the cell count in assay [1] came to 492. The inhibition in assay [1] is -9.3% (inactive); in assay [3], -56.8% (inactive); in assay [7], 4.91% (inactive); in assay [8] it was -6.05% (inactive). Moreover, the inhibition of aggregation in assay [2] is -5.7% (inactive). The nuclei count in assay [2] is 108%; in assay [3], 194%. Further, the fluorescence slope was -0.589 (inactive) in assay [4] and 0.01 (inactive) in assay [6]. In assay [5], the NADPH fluorescence slope is -3.3e-05 (inactive).
